To fix the notation:
B1: tRNA (parent)
chain: GUUCCGUUGGCGUAAUGGUAACGCGUCUCCCUCCUAAGGAGAAGACUGCGGGUUCGAGUCCCGUACGGAACG

Variants at the floor of the assay were thinned out. Where only a bound is given, the exact number is not on record here.

The series covers variants of B1. The experiment in a line: yeast fitness relative to wild type (ratio to wild type); higher = fitter; tRNA-Arg(CCU), competitive growth, 37 C, YPD. A digest of the protocol: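 Variants of the tRNA-Arg(CCU) gene, chemically synthesised with a 3% per-site mutation rate at 69 sites, were placed at the native genomic locus in Saccharomyces cerevisiae. The pooled strains were competed in YPD at 37°C for 24 hours in six parallel replicates. Gene amplicons from the start population and from each end population were read by 100-nucleotide paired-end sequencing. Darwinian fitness relative to wild type came from changes in genotype frequencies; genotypes needed ≥ 100 starting reads, and estimates < 0.5 were set to 0.5.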
On to C27U A37C, for which the yeast fitness came out at 0.664.

Take G25A U28A A65U: the yeast fitness was 0.697.

As to C5U A21G C24A A42C, the yeast fitness was at most 0.5.

For the variant G10C U19A, the yeast fitness was found to be 0.612.

Consider U3A G9A C29U, for which the yeast fitness was 0.751.

U8A U47G G56A: the yeast fitness is at most 0.5.

For G23C C46U, the yeast fitness stood at 0.568.

Turning to C4A A37G G63C, the yeast fitness was found to be 0.552.

For U19A U53C, the yeast fitness worked out at 0.806.

Consider C4U C5A U13A C31U C34U C66U, for which the yeast fitness was at most 0.5.

On to G6C A14G A20C U54A A57C, for which the yeast fitness is at most 0.5.

As to U2C C46G, the yeast fitness was 0.98.

As to U16A G23A C29U C34G G58A, the yeast fitness was at most 0.5.

On to C4A C31G A40U U64A, for which the yeast fitness was at most 0.5.

As for C11U G38C C55G G67A, the yeast fitness is at most 0.5.

On to U8A C22G G25A C27A C33U A57C G68C, for which the yeast fitness was at most 0.5.

Regarding C4G C30G G50U C66U, the yeast fitness was determined as 0.588.

In the case of C5A C27U C46U, the yeast fitness came out at 0.739.

Regarding G50C G58U G68U A69G, the yeast fitness was 0.508.

As for A15G A36C G50C, the yeast fitness is at most 0.5.

On to A43G G50A, for which the yeast fitness was 0.864.

Regarding C33U C49U G51C, the yeast fitness came to 0.512.

Turning to U3C U8G U32A C33G C61U C62U, the yeast fitness turned out to be 0.561.

Turning to A21G G39A G44C, the yeast fitness is at most 0.5.

For the variant A15G G51A A65U, the yeast fitness was at most 0.5.

For C4G U8A G18C U32A U47C U54C, the yeast fitness is at most 0.5.

For the variant U2G U8A G23A U26G A43G U54C C55A, the yeast fitness is at most 0.5.

For A21U U32G U59C, the yeast fitness turned out to be 0.732.

On to U3A C22A C33A A36U U53A U54A, for which the yeast fitness was at most 0.5.

C27G C31G U53A G56A G63A: the yeast fitness came out at 0.534.

As to A40U A42C A45U U47C A65G, the yeast fitness is at most 0.5.

Consider C4A C5A A43G, for which the yeast fitness came to 0.529.

Turning to C33U A36G G39A G44A C55G U59C, the yeast fitness is at most 0.5.

On to U8G A14G C33U, for which the yeast fitness is at most 0.5.

On to C49U C62A, for which the yeast fitness amounted to 0.787.

For A14U A42U A65G A69C, the yeast fitness was at most 0.5.

For A14G C66G, the yeast fitness worked out at 0.761.

Consider A20C C29U C34A C46A G50A A57U C66U, for which the yeast fitness was at most 0.5.

Turning to C4U C33G C60G, the yeast fitness is at most 0.5.

On to G6C U7G U16G A43G A65C, for which the yeast fitness came to 0.805.

Consider U2G G9A U59A, for which the yeast fitness is at most 0.5.

Regarding U59C U64C, the yeast fitness came out at 0.92.

A15C U16C C31G A69U: the yeast fitness was at most 0.5.

For U3G U26A A65G, the yeast fitness was at most 0.5.

Consider G9A U16C C29G U53A, for which the yeast fitness is at most 0.5.

As to A15C C27G C61G, the yeast fitness came out at 0.781.

Consider C11U A15G G48C, for which the yeast fitness was determined as 0.511.

As for G10C U35G A43C U47C C55U, the yeast fitness is at most 0.5.

Consider C5G U8A G39A, for which the yeast fitness is at most 0.5.

Regarding U2G A40C G68C, the yeast fitness stood at 0.54.

With A21U C49G A69C, the yeast fitness was at most 0.5.

Consider U13A A43C A57C, for which the yeast fitness is at most 0.5.

On to A14U A57C, for which the yeast fitness is at most 0.5.

For the variant A36U G39A A42C G50U G63A, the yeast fitness was 0.535.

Regarding G10C G44C U47C G52A U53C C61U, the yeast fitness is at most 0.5.

For the variant C4U C24A C30G, the yeast fitness was 0.554.

For G51A C61U C66G, the yeast fitness is at most 0.5.

On to C4U U28C C49G C61U, for which the yeast fitness is at most 0.5.

For U13A A21C C33U G52A A57G G67U, the yeast fitness was at most 0.5.

On to G41A C49U, for which the yeast fitness turned out to be 0.921.

In the case of C11G A15G U26A U32A G38A A40C G58A, the yeast fitness was at most 0.5.

For the variant U3G A15G C24G G50A, the yeast fitness came out at 0.539.

With C27A A45G G68C, the yeast fitness is at most 0.5.

Take U28A A57G: the yeast fitness amounted to 0.688.

Consider C5G A37U C46U A69C, for which the yeast fitness was at most 0.5.

On to G10A A15C C34A G56A, for which the yeast fitness was at most 0.5.

Regarding C34A A36C, the yeast fitness came to 0.511.

On to G6C G25A, for which the yeast fitness is 1.17.

As for C11U C30G A40U U54A, the yeast fitness was at most 0.5.

Take U28A C49U: the yeast fitness was 0.804.

On to C11U A65G A70U, for which the yeast fitness amounted to 0.606.

On to A15C C22G A43C G50A U59C, for which the yeast fitness was at most 0.5.

C34U G39A U47C G56A: the yeast fitness was at most 0.5.

On to U28C C31U A36C G41C U47A, for which the yeast fitness was at most 0.5.

Consider A14G C33U A40U C62G, for which the yeast fitness amounted to 0.68.

Consider C5G A15G U16A A20G U28A C30A C33A A36U A69C, for which the yeast fitness was 0.578.

In the case of C5A A14G A20U A37C C49A C66A, the yeast fitness was at most 0.5.

In the case of C61U A65U C66U, the yeast fitness was at most 0.5.

Turning to G23C C24G C34G U64A, the yeast fitness is at most 0.5.

Turning to U2A C5A C11U C27G C60A, the yeast fitness was at most 0.5.

Take G10C A21G C30A G38C C46U A70C: the yeast fitness turned out to be 0.869.

Regarding A14U C30G C33A, the yeast fitness came to 0.529.

With U3A A14G G58C, the yeast fitness came to 0.753.

Take C22U C24G C30G G41C: the yeast fitness was at most 0.5.

With U16A C30A A69U, the yeast fitness was 0.979.

Take U3C C31U A42G: the yeast fitness was 0.798.

For G39A A43U C46U, the yeast fitness was determined as 0.574.

As for U32A C61G A70U, the yeast fitness is at most 0.5.

For the variant G51U U53A, the yeast fitness is 0.657.

For G23A C30U A70C, the yeast fitness is at most 0.5.

In the case of U3G U28A, the yeast fitness was determined as 0.605.

A40G A42C: the yeast fitness was 0.757.

G10C A14U U19A C22U: the yeast fitness amounted to 0.505.

For the variant G18A C29U A45G A70G, the yeast fitness is at most 0.5.

For C22G G51A A70U, the yeast fitness is 0.665.

As for U3C G50C, the yeast fitness was 0.714.

With A21G G23A C27G A37U G44A C49U G67C A69U, the yeast fitness is at most 0.5.

For the variant U26C C30U U47A G67U, the yeast fitness is at most 0.5.

Regarding C27A G48A, the yeast fitness turned out to be 0.995.

G18C U19G C27U A43U G67U: the yeast fitness was at most 0.5.

With U13G C27G, the yeast fitness worked out at 0.537.

On to C11U A21C U35A A42U C46G, for which the yeast fitness was at most 0.5.

As for A36U G56A C66U, the yeast fitness was at most 0.5.

As to C4G A14C A20C A40G G44C U53C C55A A65U, the yeast fitness is at most 0.5.

With U16C A40U G50U, the yeast fitness was at most 0.5.

As for G6A U13C C22G C55G, the yeast fitness is at most 0.5.

Take G18A C24G G39C: the yeast fitness is at most 0.5.

For the variant G44A C46U A70C, the yeast fitness came out at 0.809.

With G41C G63C, the yeast fitness was found to be 0.727.

In the case of U19G C49U C60A, the yeast fitness is at most 0.5.

For G6A G9C C11G C27U C34U G68A, the yeast fitness is at most 0.5.

Take U2G G6A A15U C62G: the yeast fitness is at most 0.5.

In the case of A14U A20C C24U, the yeast fitness was at most 0.5.

Regarding U2A U3C G6A C66G, the yeast fitness is at most 0.5.

Take U2C A20G C27G A37C G38C A43G A69U: the yeast fitness was at most 0.5.

As for C61U G63A, the yeast fitness was determined as 0.874.

Regarding C55U A69G, the yeast fitness was 0.802.

Turning to U3G A57G, the yeast fitness is 0.908.

On to U19C A21G, for which the yeast fitness is 0.906.

A36U A37G A40C C66U: the yeast fitness is 0.636.

A15G G38C C66U: the yeast fitness is at most 0.5.

Take C4U C30A C46G C49U: the yeast fitness is 0.57.

As to A14G A21U G68C, the yeast fitness was at most 0.5.

Turning to A15C C49U U54C C55G, the yeast fitness is 0.64.

With G23A A65U, the yeast fitness is 0.916.

As to U7C A15C G38A A45G G52A C61G, the yeast fitness was 0.558.

For U3A C4U A43G, the yeast fitness was 0.579.

Take U2G C5A A70C: the yeast fitness is at most 0.5.

As to G9C A14C C22G G52A U53A, the yeast fitness turned out to be 0.503.

For the variant C11A C31U, the yeast fitness is 0.664.

For G6C U26G, the yeast fitness turned out to be 0.721.

Take G10C C27U A36C C61U: the yeast fitness stood at 0.586.

In the case of G10A A43G, the yeast fitness worked out at 0.65.

On to C5U C29G A57G, for which the yeast fitness was determined as 0.655.

Take U8G G38A: the yeast fitness was 0.57.

For the variant G48C C49A U53A G56A G58C, the yeast fitness was 0.611.

Turning to G25A C34A A65U, the yeast fitness turned out to be 0.616.

Regarding C22G G51A C60U A70U, the yeast fitness worked out at 0.637.

With G9C A14C G44C U64G A70C, the yeast fitness is at most 0.5.

For the variant C4G G10A C29U C46G, the yeast fitness is at most 0.5.

In the case of U3G A15G A21U C24U U35C G38A, the yeast fitness is at most 0.5.

Regarding C4G A43U, the yeast fitness amounted to 0.856.

For C46U C49A C62U, the yeast fitness amounted to 0.555.

With C11A G23A A43U, the yeast fitness was at most 0.5.

On to A15U C60A, for which the yeast fitness came out at 0.512.

Take C34G A36C: the yeast fitness was at most 0.5.

Regarding C4U U8A A14U A20C A36C A43C G58C C61A, the yeast fitness is at most 0.5.

Regarding A37C C55U, the yeast fitness stood at 0.769.

G9A C11G C55G: the yeast fitness amounted to 0.562.

In the case of U13G A21U C22A G25A G52U, the yeast fitness is at most 0.5.

Regarding U3G A70U, the yeast fitness was found to be 0.831.

For C5U A15G A70U, the yeast fitness worked out at 0.696.

As to G38A A65U, the yeast fitness is 0.739.

As for A20U G58A, the yeast fitness is 0.907.

On to C22U G56C A57C C61G, for which the yeast fitness is at most 0.5.

Turning to C5G U7G A15G, the yeast fitness is at most 0.5.

Turning to C4U A15C C34G A43C A65U, the yeast fitness was at most 0.5.

G10C C24G C49U: the yeast fitness is at most 0.5.

A20U C66U: the yeast fitness amounted to 0.8.

With G10A G23C C29U A36C C49G A70U, the yeast fitness was found to be 0.542.

On to G25A G63C, for which the yeast fitness came to 0.737.

Take G18A C66A: the yeast fitness was 0.516.

Consider C4A G23A G25C G51A, for which the yeast fitness came to 0.607.

As for C34A G44A C46U G68A, the yeast fitness worked out at 0.56.

Turning to A20C U47C, the yeast fitness was determined as 0.925.

G6A C24G C31G: the yeast fitness was found to be 0.527.

Take C46A A57C: the yeast fitness is 0.57.

Values taken from the RNAGym collection of RNA variant scans (doi:10.1126/science.aae0568).
